Columns and labels:
[1] = molecular target: Dual specificity protein kinase CLK1 (Homo sapiens) (UniProt P49759); assay: Inhibition of CLK (unknown origin) in human HCT-116 cells assessed as induction in alternative splicing effect in MRPS10-GUCA1B level incubated for 6 hrs by RT-PCR analysis; type: cell-based; conditions: dose 0.2-5 µM
Summary of the method: (§1)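 Cells exposed to graded T3 concentrations for 6 h (chosen to avoid cytotoxicity), with a DMSO vehicle control. Total RNA was reverse-transcribed with oligo-dT primers. Targeted splice or conjoined-gene products were quantified by real-time qPCR or by targeted next-generation sequencing. Conjoined-gene isoform expression was normalized to a sequenced housekeeping gene.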

HCT-116 [2] = assay: Induction of cell cycle arrest in human HCT-116 cells assessed as sub G0/G1 phase at 1 uM incubated for 6 hrs by flow cytometry analysis (Rvb=1.6%); type: functional
HCT-116 [3] = assay: Induction of cell cycle arrest in human HCT-116 cells assessed as G2/M phase at 1 uM incubated for 24 hrs by flow cytometry analysis (Rvb=17.9%); type: functional
[4] = molecular target: Protein kinase C theta type (Homo sapiens) (UniProt Q04759); assay: Inhibition of PRKCQ (unknown origin) at 100 nM in the presence of ATP by Kinome scan method relative to control
HCT-116 [5] = assay: Induction of apoptosis in human HCT-116 cells assessed as viable cells at 1 uM incubated for > 6 hrs by annexin V/PI staining based analysis (Rvb=90.04%); type: functional; conditions: read-out: Activity
[6] = molecular target: Dual specificity tyrosine-phosphorylation-regulated kinase 4 (Homo sapiens) (UniProt Q9NR20); assay: Inhibition of DYRK4 (unknown origin) at 1110 nM in the presence of ATP by Kinome scan method relative to control; conditions: time > 6.0 hrs
[7] = molecular target: Fibroblast growth factor receptor 1 (Homo sapiens) (UniProt P11362); assay: Inhibition of FGFR1 (unknown origin) at 1000 nM in the presence of ATP by Kinome scan method relative to control
Fibroblast growth factor receptor 1 (Homo sapiens), sequence (P11362 22-822 limits assumed): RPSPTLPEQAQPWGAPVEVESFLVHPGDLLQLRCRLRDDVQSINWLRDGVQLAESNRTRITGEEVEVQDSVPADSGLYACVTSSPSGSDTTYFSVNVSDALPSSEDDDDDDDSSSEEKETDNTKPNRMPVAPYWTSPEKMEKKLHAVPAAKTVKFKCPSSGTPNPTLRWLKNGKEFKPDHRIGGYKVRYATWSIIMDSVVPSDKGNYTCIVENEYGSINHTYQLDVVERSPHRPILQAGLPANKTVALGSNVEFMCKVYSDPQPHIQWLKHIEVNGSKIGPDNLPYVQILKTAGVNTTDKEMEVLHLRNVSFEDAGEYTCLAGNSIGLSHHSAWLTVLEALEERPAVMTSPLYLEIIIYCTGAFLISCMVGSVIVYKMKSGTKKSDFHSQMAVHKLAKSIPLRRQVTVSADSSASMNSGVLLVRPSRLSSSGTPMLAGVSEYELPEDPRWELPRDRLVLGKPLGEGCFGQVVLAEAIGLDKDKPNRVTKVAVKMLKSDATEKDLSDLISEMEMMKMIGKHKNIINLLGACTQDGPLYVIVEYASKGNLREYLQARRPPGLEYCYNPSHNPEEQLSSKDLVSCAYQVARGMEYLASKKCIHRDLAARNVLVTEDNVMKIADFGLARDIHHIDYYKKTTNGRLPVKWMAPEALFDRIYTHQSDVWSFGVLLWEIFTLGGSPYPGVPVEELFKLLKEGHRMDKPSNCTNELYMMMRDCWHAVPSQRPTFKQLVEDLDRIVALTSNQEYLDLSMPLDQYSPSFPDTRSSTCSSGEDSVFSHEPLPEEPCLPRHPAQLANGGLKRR

[8] = molecular target: Interleukin-1 receptor-associated kinase 4 (Homo sapiens) (UniProt Q9NWZ3); assay: Inhibition of IRAK4 (unknown origin) at 1000 nM in the presence of ATP by Kinome scan method relative to control
[9] = molecular target: Death-associated protein kinase 1 (Homo sapiens) (UniProt P53355); assay: Inhibition of DAPK1 (unknown origin) at 1000 nM in the presence of ATP by Kinome scan method relative to control
Death-associated protein kinase 1 (Homo sapiens), sequence (P53355 whole entry, looked up): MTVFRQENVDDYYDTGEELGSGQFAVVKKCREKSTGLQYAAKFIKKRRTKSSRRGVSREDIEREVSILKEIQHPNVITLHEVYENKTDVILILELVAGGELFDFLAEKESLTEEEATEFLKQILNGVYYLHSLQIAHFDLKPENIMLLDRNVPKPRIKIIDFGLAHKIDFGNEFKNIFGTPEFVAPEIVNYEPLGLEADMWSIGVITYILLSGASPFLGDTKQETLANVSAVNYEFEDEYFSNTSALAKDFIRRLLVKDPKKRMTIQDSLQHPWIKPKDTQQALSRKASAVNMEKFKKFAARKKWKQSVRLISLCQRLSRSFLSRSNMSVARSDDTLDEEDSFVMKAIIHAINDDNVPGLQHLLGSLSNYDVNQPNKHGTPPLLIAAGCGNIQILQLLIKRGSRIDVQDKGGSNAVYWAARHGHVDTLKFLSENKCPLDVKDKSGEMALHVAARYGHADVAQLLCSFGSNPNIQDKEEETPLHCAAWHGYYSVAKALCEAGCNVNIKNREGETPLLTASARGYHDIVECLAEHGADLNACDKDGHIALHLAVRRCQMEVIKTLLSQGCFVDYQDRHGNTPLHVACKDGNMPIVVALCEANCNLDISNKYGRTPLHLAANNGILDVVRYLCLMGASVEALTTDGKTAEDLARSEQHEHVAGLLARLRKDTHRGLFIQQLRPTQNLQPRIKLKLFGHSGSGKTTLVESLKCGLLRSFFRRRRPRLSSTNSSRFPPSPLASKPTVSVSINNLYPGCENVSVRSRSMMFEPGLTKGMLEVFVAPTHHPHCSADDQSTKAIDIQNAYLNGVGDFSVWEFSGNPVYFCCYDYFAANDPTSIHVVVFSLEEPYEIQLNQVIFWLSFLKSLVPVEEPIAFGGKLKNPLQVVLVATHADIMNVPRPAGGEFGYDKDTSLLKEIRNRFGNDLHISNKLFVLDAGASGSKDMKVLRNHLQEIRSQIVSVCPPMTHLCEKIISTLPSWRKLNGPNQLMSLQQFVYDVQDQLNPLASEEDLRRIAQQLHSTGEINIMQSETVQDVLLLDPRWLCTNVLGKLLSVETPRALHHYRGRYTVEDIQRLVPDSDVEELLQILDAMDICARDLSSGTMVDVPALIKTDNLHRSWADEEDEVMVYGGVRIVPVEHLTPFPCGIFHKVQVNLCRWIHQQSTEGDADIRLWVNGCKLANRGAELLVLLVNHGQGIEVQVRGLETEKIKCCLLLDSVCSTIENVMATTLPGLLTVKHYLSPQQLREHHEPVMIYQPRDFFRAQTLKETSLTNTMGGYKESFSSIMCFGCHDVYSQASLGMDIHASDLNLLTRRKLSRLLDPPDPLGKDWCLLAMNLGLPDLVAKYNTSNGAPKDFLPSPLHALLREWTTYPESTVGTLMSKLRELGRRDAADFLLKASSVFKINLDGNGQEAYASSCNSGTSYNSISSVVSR

[10] = molecular target: Ephrin type-A receptor 2 (Homo sapiens) (UniProt P29317); assay: Inhibition of EPHA2 (unknown origin) at 1000 nM in the presence of ATP by Kinome scan method relative to control
[11] = molecular target: Protein kinase C alpha type (Homo sapiens) (UniProt P17252); assay: Inhibition of PRKCA (unknown origin) at 100 nM in the presence of ATP by Kinome scan method relative to control
[12] = molecular target: Aurora kinase A (Homo sapiens) (UniProt O14965); assay: Inhibition of AURKA (unknown origin) at 100 nM in the presence of ATP by Kinome scan method relative to control
Aurora kinase A (Homo sapiens), sequence (O14965 whole entry): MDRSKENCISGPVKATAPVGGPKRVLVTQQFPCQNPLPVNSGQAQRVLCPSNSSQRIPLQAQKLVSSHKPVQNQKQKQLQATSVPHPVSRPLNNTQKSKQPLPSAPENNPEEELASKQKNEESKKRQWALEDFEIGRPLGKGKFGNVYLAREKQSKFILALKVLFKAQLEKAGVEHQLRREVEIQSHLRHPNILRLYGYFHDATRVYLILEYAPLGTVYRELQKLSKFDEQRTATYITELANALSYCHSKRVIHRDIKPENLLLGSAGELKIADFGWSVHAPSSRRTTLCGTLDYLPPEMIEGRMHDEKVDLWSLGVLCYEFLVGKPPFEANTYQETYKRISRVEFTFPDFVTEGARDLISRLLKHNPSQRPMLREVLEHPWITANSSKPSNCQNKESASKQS

HCT-116 [13] = assay: Induction of cell cycle arrest in human HCT-116 cells assessed as G0/G1 phase at 1 uM incubated for 24 hrs by flow cytometry analysis (Rvb=35.7%); type: functional
[14] = molecular target: Angiopoietin-1 receptor (Homo sapiens) (UniProt Q02763); assay: Inhibition of TEK (unknown origin) at 1000 nM in the presence of ATP by Kinome scan method relative to control
Homo sapiens = species: Homo sapiens; assay: Inhibition of CDK2/cyclin A (unknown origin) at 1000 nM in the presence of ATP by Kinome scan method relative to control
HCT-116 [15] = assay: Induction of apoptosis in human HCT-116 cells assessed as necrosis cells at 1 uM incubated for > 6 hrs by annexin V/PI staining based analysis (Rvb=0.55%); type: functional
[16] = molecular target: Dual specificity mitogen-activated protein kinase kinase 1 (Homo sapiens) (UniProt Q02750); assay: Inhibition of MAP2K1 (unknown origin) at 100 nM in the presence of ATP by Kinome scan method relative to control
[17] = molecular target: Tyrosine-protein kinase ABL1 (Homo sapiens) (UniProt P00519); assay: Inhibition of ABL1 (unknown origin) at 1000 nM in the presence of ATP by Kinome scan method relative to control; conditions: time > 6.0 hrs
[18] = molecular target: SRSF protein kinase 2 (Homo sapiens) (UniProt P78362); assay: Inhibition of SRPK2 (unknown origin) at 123 nM in the presence of ATP by Kinome scan method relative to control; conditions: time > 6.0 hrs
SRSF protein kinase 2 (Homo sapiens), sequence (P78362 whole entry, looked up): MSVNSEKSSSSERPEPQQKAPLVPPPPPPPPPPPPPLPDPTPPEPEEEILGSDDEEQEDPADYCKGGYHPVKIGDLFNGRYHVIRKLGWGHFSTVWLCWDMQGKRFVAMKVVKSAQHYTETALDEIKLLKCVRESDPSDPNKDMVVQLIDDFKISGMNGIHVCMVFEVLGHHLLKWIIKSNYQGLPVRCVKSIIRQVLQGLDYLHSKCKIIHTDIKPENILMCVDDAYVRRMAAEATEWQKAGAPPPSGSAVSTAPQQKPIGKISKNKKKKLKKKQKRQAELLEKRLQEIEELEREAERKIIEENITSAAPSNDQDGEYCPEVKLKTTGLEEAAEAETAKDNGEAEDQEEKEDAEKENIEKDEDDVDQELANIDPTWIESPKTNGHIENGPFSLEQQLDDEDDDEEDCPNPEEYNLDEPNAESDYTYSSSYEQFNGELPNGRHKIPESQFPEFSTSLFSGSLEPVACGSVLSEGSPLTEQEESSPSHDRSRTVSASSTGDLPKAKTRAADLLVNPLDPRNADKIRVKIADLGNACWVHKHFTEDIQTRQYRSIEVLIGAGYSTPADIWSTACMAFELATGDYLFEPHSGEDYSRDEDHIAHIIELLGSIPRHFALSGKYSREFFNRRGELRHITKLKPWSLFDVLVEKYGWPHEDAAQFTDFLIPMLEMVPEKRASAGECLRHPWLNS

HCT-116 [19] = assay: Induction of cell cycle arrest in human HCT-116 cells assessed as S phase at 5 uM incubated for 24 hrs by flow cytometry analysis (Rvb=46.4%); type: functional
[20] = molecular target: Dual specificity protein kinase CLK1 (Homo sapiens) (UniProt P49759); assay: Inhibition of CLK (unknown origin) in human HCT-116 cells assessed as induction in alternative splicing effect in S6K skipped exon /canonical form incubated for 6 hrs by RT-PCR analysis; type: cell-based; conditions: dose 0.2-5 µM; summary of the method: as §1
[21] = molecular target: Cyclin-dependent kinase 5/CDK5 activator 1 (Homo sapiens) (UniProt Q00535+Q15078); assay: Inhibition of CDK5/p35 (unknown origin) at 100 nM in the presence of ATP by Kinome scan method relative to control; type: protein-complex assay
Cyclin-dependent kinase 5/CDK5 activator 1 (Homo sapiens), sequence (Q00535 whole entry): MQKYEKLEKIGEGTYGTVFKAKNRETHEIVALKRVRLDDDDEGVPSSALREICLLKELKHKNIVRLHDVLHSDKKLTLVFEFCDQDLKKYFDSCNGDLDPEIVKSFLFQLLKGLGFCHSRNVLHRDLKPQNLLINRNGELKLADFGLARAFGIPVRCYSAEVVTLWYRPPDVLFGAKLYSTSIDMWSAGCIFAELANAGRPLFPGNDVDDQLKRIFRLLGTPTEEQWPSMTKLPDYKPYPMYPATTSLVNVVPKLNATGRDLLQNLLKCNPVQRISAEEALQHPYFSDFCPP
Cyclin-dependent kinase 5/CDK5 activator 1 (Homo sapiens), sequence (Q15078 99-307 partner limits assumed): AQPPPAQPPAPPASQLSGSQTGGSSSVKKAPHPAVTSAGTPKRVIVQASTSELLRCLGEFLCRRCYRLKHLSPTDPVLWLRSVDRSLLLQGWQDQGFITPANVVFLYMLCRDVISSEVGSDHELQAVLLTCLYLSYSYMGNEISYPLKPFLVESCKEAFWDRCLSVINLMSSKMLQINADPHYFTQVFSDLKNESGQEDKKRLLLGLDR

[22] = molecular target: Inhibitor of nuclear factor kappa-B kinase subunit beta (Homo sapiens) (UniProt O14920); assay: Inhibition of IKBKB (unknown origin) at 100 nM in the presence of ATP by Kinome scan method relative to control
[23] = molecular target: SRSF protein kinase 2 (Homo sapiens) (UniProt P78362); assay: Inhibition of SRPK2 (unknown origin) at 1110 nM in the presence of ATP by Kinome scan method relative to control; conditions: time > 6.0 hrs
[24] = molecular target: MAP kinase-activated protein kinase 2 (Homo sapiens) (UniProt P49137); assay: Inhibition of MAPKAPK2 (unknown origin) at 100 nM in the presence of ATP by Kinome scan method relative to control
[25] = molecular target: Aurora kinase A (Homo sapiens) (UniProt O14965); assay: Inhibition of AURKA (unknown origin) at 1000 nM in the presence of ATP by Kinome scan method relative to control
HCT-116 [26] = assay: Induction of apoptosis in human HCT-116 cells assessed as early apoptosis at 1 uM incubated for > 6 hrs by annexin V/PI staining based analysis (Rvb=3.29%); type: functional
[27] = molecular target: Dual specificity protein kinase CLK1 (Homo sapiens) (UniProt P49759); assay: Inhibition of CLK (unknown origin) in human HCT-116 cells assessed as induction in alternative splicing effect in S6K canonical isoform incubated for 6 hrs by RT-PCR analysis; type: cell-based; conditions: dose 0.2-5 µM; summary of the method: as §1
[28] = molecular target: Dual specificity protein kinase CLK2 (Homo sapiens, UniProt P49760); assay: Inhibition of N-terminal FLAG-tagged human CLK2 at 1110 nM in the presence of ATP by Kinome scan method relative to control
HCT-116 [29] = assay: Induction of cell cycle arrest in human HCT-116 cells assessed as S phase at 10 uM incubated for 6 hrs by flow cytometry analysis (Rvb=39.3%); type: functional
[30] = molecular target: Mitogen-activated protein kinase 9 (Homo sapiens) (UniProt P45984); assay: Inhibition of MAPK9 (unknown origin) at 100 nM in the presence of ATP by Kinome scan method relative to control
Mitogen-activated protein kinase 9 (Homo sapiens), sequence (P45984 whole entry, looked up): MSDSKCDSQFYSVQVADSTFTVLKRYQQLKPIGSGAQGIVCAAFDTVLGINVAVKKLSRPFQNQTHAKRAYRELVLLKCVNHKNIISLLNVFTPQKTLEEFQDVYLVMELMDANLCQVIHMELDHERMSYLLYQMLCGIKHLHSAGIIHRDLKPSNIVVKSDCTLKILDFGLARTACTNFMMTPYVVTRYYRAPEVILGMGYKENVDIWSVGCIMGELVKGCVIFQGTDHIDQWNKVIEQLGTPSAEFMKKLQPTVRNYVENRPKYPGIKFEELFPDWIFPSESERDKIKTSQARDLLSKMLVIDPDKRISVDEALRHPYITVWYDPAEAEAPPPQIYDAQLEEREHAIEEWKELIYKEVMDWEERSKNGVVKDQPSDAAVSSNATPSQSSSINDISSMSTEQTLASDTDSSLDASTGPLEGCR

[31] = molecular target: Death-associated protein kinase 1 (Homo sapiens) (UniProt P53355); assay: Inhibition of DAPK1 (unknown origin) at 100 nM in the presence of ATP by Kinome scan method relative to control

Dual specificity protein kinase CLK1 (Homo sapiens), sequence (P49759 whole entry, looked up, canonical isoform): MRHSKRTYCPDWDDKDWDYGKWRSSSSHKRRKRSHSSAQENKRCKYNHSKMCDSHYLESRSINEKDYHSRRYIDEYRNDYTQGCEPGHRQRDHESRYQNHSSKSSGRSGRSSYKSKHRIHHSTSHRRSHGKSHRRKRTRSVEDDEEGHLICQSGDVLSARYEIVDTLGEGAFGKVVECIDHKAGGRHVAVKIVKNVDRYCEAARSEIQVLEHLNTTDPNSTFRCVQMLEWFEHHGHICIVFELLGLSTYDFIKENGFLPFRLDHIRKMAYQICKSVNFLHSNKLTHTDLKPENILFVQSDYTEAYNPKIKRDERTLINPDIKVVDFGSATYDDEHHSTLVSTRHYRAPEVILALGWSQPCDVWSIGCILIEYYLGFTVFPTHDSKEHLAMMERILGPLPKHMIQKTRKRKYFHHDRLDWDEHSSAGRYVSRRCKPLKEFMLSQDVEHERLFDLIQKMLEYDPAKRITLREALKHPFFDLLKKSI

Q: Which results are given for CN1CCN(C(=O)C(C)(C)c2ccc(C(=O)Nc3cn4cc(-c5ccncc5)ccc4n3)cc2)CC1 [T3-CLK]?
A: inhibition [1]: Dose-Dependent Effect; Activity (HCT-116 [2]): 1.5%; Activity (HCT-116 [3]): 46%; inhibition [4]: 5%; viability at 1 µM (HCT-116 [5]): 88.4%; inhibition [6]: -3%; inhibition [7]: 9%; inhibition [8]: 42%; inhibition [9]: -6%; inhibition [10]: -6%; inhibition [11]: 4%; inhibition [12]: 5%; Activity (HCT-116 [13]): 7.3%; inhibition [14]: 0%; inhibition (Homo sapiens): 3%; Activity (HCT-116 [15]): 0.73%; inhibition [16]: 12%; inhibition [17]: 56%; inhibition [18]: 2%; Activity (HCT-116 [19]): 45.5%; inhibition [20]: Dose-Dependent Effect; inhibition [21]: 2%; inhibition [22]: -6%; inhibition [23]: 5%; inhibition [24]: 4%; inhibition [25]: 9%; Activity (HCT-116 [26]): 3.4%; inhibition [27]: Dose-Dependent Effect; inhibition [28]: 100%; Activity (HCT-116 [29]): 45.3%; inhibition [30]: 3%; inhibition [31]: -4%
